Experimental findings from ChEMBL document CHEMBL3804789, “5-Ene-4-thiazolidinones induce apoptosis in mammalian leukemia cells” (Eur J Med Chem, 2016) are described below.

One may read the IC50 as the concentration at which inhibition is half-maximal.

Experiment [1] concerns HL-60. Put plainly: Induction of apoptosis in human HL60 cells assessed as apoptotic cells at 0.1 to 1 uM after 48 hrs by Annexin V-FITC/propidium iodide staining based fluorescence microscopic analysis. It counts as functional, cell-based. Put shortly:
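HL-60 cells treated 48 h, pelleted at 2,000 rpm, washed twice in PBS and incubated 15 min in Annexin V binding buffer with 1/20 volume FITC-Annexin V and PI (20.0 μg/mL). Cells examined by fluorescence microscopy on duplicate slides, >500 cells counted per sample.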

Experiment [2] concerns the target Mitogen-activated protein kinase; ERK1/ERK2 (Homo sapiens) (UniProt P27361+P28482). As to the kind of experiment: Activation of ERK1/2 in human HL60 cells at 0.1 to 1 uM after 48 hrs by Western blot analysis. It is filed as cell-based. To be noted: HL-60. The method, boiled down:
(§1)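 HL-60 cells exposed 48 h; proteins isolated, resolved by SDS/PAGE, transferred to PVDF and immunoblotted. Equal loading checked by re-probing the same membrane for beta-actin. Peroxidase-labelled secondary antibodies at 1:5,000.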
In general terms: Immunoblotting shows a protein as a band on a membrane.

In experiment [3] the test system is HL-60. As to the kind of experiment: Induction of apoptosis in human HL60 cells assessed as increase in Bax expression at 0.1 to 1 uM after 48 hrs by Western blot analysis. It counts as functional, cell-based. Put shortly:
as §1

Experiment [4] relates to HL-60. As to the kind of experiment: Cytotoxicity against human HL60 cells assessed as reduction in cell survival up to 1 uM treated for 30 mins with ROS scavenger N-acetylcysteine measured after 72 hrs by MTT assay. It is filed as functional, cell-based. For orientation: Formazan colour is commonly taken as a measure of viable cells.
The nature of experiment [5]: (§2) Antiproliferative activity against human HL60 cells after 72 hrs by MTT assay. It is filed as functional, cell-based. To be noted: HL-60, 72 h. The method, boiled down:
(§3)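 MTT viability after 72 h continuous exposure. Cells seeded 24 h beforehand at 2,000/well (adherent) or 10,000/well (suspension), then given 0, 0.01, 0.1, 0.5, 1.0 or 10.0 μM compound diluted from 10 mM DMSO stock into RPMI or DMEM with 10% FBS, 37°C, 5% CO2. IC50 taken as concentration killing 50% of cells versus untreated culture.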

The test system of experiment [6] is HL-60. The description is as §2. It counts as functional, cell-based. Put shortly:
as §3

Experiment [7] can be described thus: Antiproliferative activity against HEK293T cells after 72 hrs by MTT assay. To be noted: Homo sapiens, HEK-293T. It is filed as cell-based. Put shortly: as §3
Experiment [8] addresses T1, Retinoblastoma-associated protein (Homo sapiens) (UniProt P06400).
T1 sequence (whole entry): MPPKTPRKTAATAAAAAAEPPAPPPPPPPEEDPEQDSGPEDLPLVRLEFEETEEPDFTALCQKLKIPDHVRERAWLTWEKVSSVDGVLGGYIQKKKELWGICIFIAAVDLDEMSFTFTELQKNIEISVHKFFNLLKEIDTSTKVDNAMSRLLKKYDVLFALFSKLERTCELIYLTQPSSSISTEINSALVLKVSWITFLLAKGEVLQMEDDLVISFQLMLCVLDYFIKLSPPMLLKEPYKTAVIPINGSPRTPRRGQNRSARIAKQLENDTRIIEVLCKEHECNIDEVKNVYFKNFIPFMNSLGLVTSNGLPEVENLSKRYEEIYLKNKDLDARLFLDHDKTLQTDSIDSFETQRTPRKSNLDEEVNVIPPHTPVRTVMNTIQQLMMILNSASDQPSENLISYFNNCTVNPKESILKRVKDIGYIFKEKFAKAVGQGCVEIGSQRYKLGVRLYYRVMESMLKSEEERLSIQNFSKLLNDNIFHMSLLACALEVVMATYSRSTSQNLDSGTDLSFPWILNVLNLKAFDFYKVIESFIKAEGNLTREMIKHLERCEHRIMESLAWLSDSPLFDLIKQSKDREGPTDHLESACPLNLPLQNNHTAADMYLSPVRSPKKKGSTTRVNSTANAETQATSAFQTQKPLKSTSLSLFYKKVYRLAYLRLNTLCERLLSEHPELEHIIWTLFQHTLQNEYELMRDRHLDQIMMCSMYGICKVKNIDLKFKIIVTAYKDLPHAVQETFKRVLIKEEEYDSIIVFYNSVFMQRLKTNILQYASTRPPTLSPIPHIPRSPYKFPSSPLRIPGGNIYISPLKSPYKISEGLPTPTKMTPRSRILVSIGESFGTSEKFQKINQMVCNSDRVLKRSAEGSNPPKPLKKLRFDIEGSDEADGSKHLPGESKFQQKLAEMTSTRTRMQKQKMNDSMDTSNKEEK
Put plainly: Inhibition of retinoblastoma protein phosphorylation in human HL60 cells at 0.1 to 1 uM after 48 hrs by Western blot analysis. It counts as cell-based. To be noted: HL-60. Put shortly: as §1

The target of experiment [9] is c-Jun N-terminal kinase, JNK (Homo sapiens) (UniProt P45983+P53779+P45984). As to the kind of experiment: Inhibition of JNK phosphorylation in human HL60 cells at 0.1 to 1 uM after 48 hrs by Western blot analysis. It is filed as cell-based. To be noted: HL-60. Put shortly:
as §1

The test system of experiment [10] is HL60/ADR. As to the kind of experiment: Antiproliferative activity against human HL60/ADR cells at 0.01 to 10 uM by MTT assay. It is filed as functional, cell-based. To be noted: TDE = time-dependent effect. Put shortly: (§4)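 MTT viability: cells seeded 24 h at 2,000 (adherent) or 10,000 (suspension) per well, then exposed 72 h to 0.01-10.0 μM (0, 0.01, 0.1, 0.5, 1.0, 10.0 μM), diluted from 10 mM DMSO stock into medium with 10% FBS. IC50 is concentration killing 50% of cells relative to untreated control.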

In experiment [11] the test system is HL-60. Put plainly: Induction of apoptosis in human HL60 cells assessed as decrease in cyclinD3 expression at 0.1 to 1 uM after 48 hrs by Western blot analysis. It is filed as functional, cell-based. The method, boiled down: as §1
A further experiment concerns L1210. As to the kind of experiment: Antiproliferative activity against mouse L1210 cells after 72 hrs by MTT assay. It counts as functional, cell-based. To be noted: L1210, 72 h. The method, boiled down:
as §3

The nature of experiment [12]: Antiproliferative activity against human HL60 cells measured at 6 hrs by MTT assay. It counts as functional, cell-based. To be noted: HL-60, 6 h. The method, boiled down: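 Exposure-time series in HL-60 cells: compound present for 3, 6, 24, 48 or 72 h, viability then read by MTT. IC50 is concentration killing 50% of cells relative to untreated culture.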
In experiment [13] the test system is HL-60. As to the kind of experiment: Antiproliferative activity against human HL60 cells at 0.01 to 10 uM by MTT assay. It counts as functional, cell-based. To be noted: TDE = time-dependent effect. The method, boiled down: as §4
The test system of another experiment is MCF7. As to the kind of experiment: Antiproliferative activity against human MCF7 cells after 72 hrs by MTT assay. To be noted: MCF7, 72 h. It counts as functional, cell-based. Put shortly: as §3
In experiment [14] the test system is HL60/ADR. As to the kind of experiment: (§5) Antiproliferative activity against human HL60/ADR cells after 72 hrs by MTT assay. It is filed as functional, cell-based. Put shortly: as §3
Experiment [15] is described as follows: as §5. It is filed as functional, cell-based. Put shortly:
as §3

A further experiment deals with Jurkat. Put plainly: Antiproliferative activity against human Jurkat cells after 72 hrs by MTT assay. It is filed as functional, cell-based. The method, boiled down: as §3
The subject of experiment [16] is HL-60. Put plainly: Induction of apoptosis in human HL60 cells assessed as increase in p21 expression at 0.1 to 1 uM after 48 hrs by Western blot analysis. It is filed as functional, cell-based. The method, boiled down:
as §1

A short description of experiment [17]: Cell cycle arrest in human HL60 cells assessed as accumulation at G0/G1 phase at 0.1 to 1 uM after 8 to 48 hrs by propidium iodide staining based flow cytometry. It counts as functional. To be noted: HL-60. Put shortly: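 HL-60 cells treated 8 and 48 h, washed in PBS, fixed in 70% ethanol and stored at -20°C. Then RNase (10 µg/ml) 30 min at 37°C, propidium iodide (5 µg/ml) 30 min, and cell-cycle distribution read by flow cytometry.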

In experiment [18] the target is MAP kinase p38 (Homo sapiens) (UniProt O15264+Q15759+Q16539+P53778). Put plainly: Induction of MAPK p38 phosphorylation in human HL60 cells at 0.1 to 1 uM after 48 hrs by Western blot analysis. To be noted: HL-60. It is filed as cell-based. Put shortly:
as §1

Experiment [19] can be described thus: Antiproliferative activity against human SKOV3 cells after 72 hrs by MTT assay. It counts as functional, cell-based. To be noted: SK-OV-3, 72 h. Put shortly:
as §3

The source made the active and inactive calls. No cut-off for these calls is given here.

Sequence of Mitogen-activated protein kinase; ERK1/ERK2 (Homo sapiens) (P27361 whole entry, looked up): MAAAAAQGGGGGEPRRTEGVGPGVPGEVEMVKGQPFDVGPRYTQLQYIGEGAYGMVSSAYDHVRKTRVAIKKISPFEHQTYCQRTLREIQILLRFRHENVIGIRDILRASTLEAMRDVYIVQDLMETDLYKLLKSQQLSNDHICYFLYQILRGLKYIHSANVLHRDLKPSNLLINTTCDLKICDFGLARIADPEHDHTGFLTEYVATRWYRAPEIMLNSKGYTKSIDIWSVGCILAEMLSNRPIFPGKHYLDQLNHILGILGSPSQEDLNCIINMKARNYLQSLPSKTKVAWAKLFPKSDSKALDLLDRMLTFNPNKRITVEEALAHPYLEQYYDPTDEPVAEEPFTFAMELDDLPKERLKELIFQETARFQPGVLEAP
Sequence of Mitogen-activated protein kinase; ERK1/ERK2 (Homo sapiens) (P28482 whole entry, looked up): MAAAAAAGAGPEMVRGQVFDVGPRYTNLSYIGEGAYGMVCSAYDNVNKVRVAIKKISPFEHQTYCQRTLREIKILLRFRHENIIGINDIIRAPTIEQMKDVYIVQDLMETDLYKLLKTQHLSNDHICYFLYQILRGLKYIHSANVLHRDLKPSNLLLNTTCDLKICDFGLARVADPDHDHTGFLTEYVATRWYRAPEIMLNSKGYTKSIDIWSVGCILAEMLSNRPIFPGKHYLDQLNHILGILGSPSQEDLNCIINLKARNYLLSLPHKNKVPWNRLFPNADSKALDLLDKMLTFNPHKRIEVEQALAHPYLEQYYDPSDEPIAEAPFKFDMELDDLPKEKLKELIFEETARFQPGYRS

Consider `CC(=O)Oc1cccc(N2C(=O)/C(=C/N3N=C(c4ccccc4)CC3c3ccccc3O)SC2=S)c1` (configuration not stated), for which the outcome (with HL-60 [1]; in experiment [2]; with HL-60 [3]; in the experiment with HL-60 [11]; with HL-60 [16]; in [17]) was Active. For the same compound, the result in [18] was Active. Besides, the outcome in the experiment on HL-60 [4] was inactive. In addition, the IC50 in experiment [5] was 0.118 µM; in experiment [7], more than 10 µM; with L1210, 0.7 µM; in experiment [12], 0.5 µM; in the experiment with MCF7, 8.3 µM; in [15], 1 µM. For the same compound, the concentration for half-maximal inhibition (IC50) with Jurkat was 1.1 µM; in experiment [19], more than 10 µM. Further, the Activity entry with HL-60 [6] was “Dose-dependent effect”; in the experiment with HL60/ADR [10], “tde”; with HL-60 [13] it was “tde”; in the experiment on HL60/ADR [14], “Dose-dependent effect”. For the same compound, the inhibition entry in experiment [8] and in [9] was “Active” each time.
